From ChEMBL document CHEMBL4699648, “Discovery of Potent and Brain-Penetrant GPR52 Agonist that Suppresses Psychostimulant Behavior” (J Med Chem, 2020)
Activity calls are given as the source filed them. The calls are words filed in the database; no cut-off is given here.

Assays:
D(1B) dopamine receptor = D(1B) dopamine receptor (Homo sapiens, UniProt P21918); experiment: Binding affinity to DRD5 (unknown origin) assessed as inhibition of ligand binding
[1] = target: Alpha-1A adrenergic receptor (Homo sapiens, UniProt P35348); experiment: Binding affinity to alpha1A receptor (unknown origin) assessed as inhibition of ligand binding
[2] = Clearance in Sprague-Dawley rat at 10 mg/kg, iv mesured up to 24 hrs; format: ADME, organism-based; conditions: in vivo
Procedure, shortened: (§1)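 Male Sprague-Dawley rats (200–250 g, n = 3/group), dosed IV 10 mg/kg or PO 20 mg/kg in 10% DMSO/90% HP-β-CD. Jugular blood into K2EDTA at 0.08 (IV only), 0.25, 0.5, 1, 2, 4, 8, 24 h; plasma by centrifugation at 4 °C, stored −20 °C. Non-compartmental analysis; Cmax read from profile, AUC by linear trapezoidal rule extrapolated to infinity; mean ± SEM.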

[3] = target: Beta-1 adrenergic receptor (Homo sapiens, UniProt P08588); experiment: Binding affinity to beta1 adrenergic receptor (unknown origin) assessed as inhibition of ligand binding
[4] = Drug level in Sprague-Dawley rat brain at 10 mg/kg, iv after 1 hr; format: ADME, organism-based; conditions: read-out: Drug uptake
Procedure, shortened: (§2)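 Male Sprague Dawley rats, 200–250 g, n = 3, were given a single 10 mg/kg IV dose in 10% DMSO/90% HP-β-CD vehicle. Brain and jugular-vein plasma (K₂EDTA, centrifuged at 4 °C) were collected 0.25 and 1 h post-dose and stored at −20 °C. Drug concentration was measured in each and the brain/plasma ratio derived. Values are mean ± SEM of biological triplicates.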

D(2) dopamine receptor = D(2) dopamine receptor (Homo sapiens, UniProt P14416); experiment: Binding affinity to DRD2 (unknown origin) assessed as inhibition of ligand binding
Histamine H2 receptor = Histamine H2 receptor (Homo sapiens, UniProt P25021); experiment: Binding affinity to HRH2 (unknown origin) assessed as inhibition of ligand binding
Histamine H1 receptor = Histamine H1 receptor (Homo sapiens, UniProt P35367); experiment: Binding affinity to HRH1 (unknown origin) assessed as inhibition of ligand binding
[5] = target: 5-hydroxytryptamine receptor 2C (Homo sapiens) (UniProt P28335); experiment: Binding affinity to 5-HT2C (unknown origin) assessed as inhibition of ligand binding at 10 uM relative to control
D(3) dopamine receptor = D(3) dopamine receptor (Homo sapiens, UniProt P35462); experiment: Binding affinity to DRD3 (unknown origin) assessed as inhibition of ligand binding
[6] = Cmax in Sprague-Dawley rat at 10 mg/kg, iv mesured up to 24 hrs; format: ADME, organism-based; parameters: route intravenous, dose 10 mg/kg, time <=24; conditions: in vivo; procedure, shortened: as §1
[7] = target: 5-hydroxytryptamine receptor 1E (Homo sapiens, UniProt P28566); experiment: Binding affinity to 5-HT1E (unknown origin) assessed as inhibition of ligand binding
[8] = target: 5-hydroxytryptamine receptor 1B (Homo sapiens, UniProt P28222); experiment: Binding affinity to 5-HT1B (unknown origin) assessed as inhibition of ligand binding
[9] = target: Alpha-1B adrenergic receptor (Homo sapiens, UniProt P35368); experiment: Binding affinity to alpha1B receptor (unknown origin) assessed as inhibition of ligand binding
[10] = target: 5-hydroxytryptamine receptor 7 (Homo sapiens, UniProt P34969); experiment: Binding affinity to 5-HT7A (unknown origin) assessed as inhibition of ligand binding
5-hydroxytryptamine receptor 7, sequence (P34969 whole entry): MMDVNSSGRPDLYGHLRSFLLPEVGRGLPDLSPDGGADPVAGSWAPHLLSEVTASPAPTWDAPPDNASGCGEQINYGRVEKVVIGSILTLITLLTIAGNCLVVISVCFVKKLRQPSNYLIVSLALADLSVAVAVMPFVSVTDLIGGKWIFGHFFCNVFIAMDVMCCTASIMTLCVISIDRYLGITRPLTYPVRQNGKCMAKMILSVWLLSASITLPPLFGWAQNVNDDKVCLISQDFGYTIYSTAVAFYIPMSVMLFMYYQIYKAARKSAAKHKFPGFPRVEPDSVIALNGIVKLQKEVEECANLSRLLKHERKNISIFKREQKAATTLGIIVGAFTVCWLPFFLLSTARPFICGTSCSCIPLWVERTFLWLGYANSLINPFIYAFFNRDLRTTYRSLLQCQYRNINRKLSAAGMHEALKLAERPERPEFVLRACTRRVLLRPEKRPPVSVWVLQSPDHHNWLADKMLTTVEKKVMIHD

[11] = target: Kappa-type opioid receptor (Homo sapiens, UniProt P41145); experiment: Binding affinity to KOR (unknown origin) assessed as inhibition of ligand binding
[12] = target: 5-hydroxytryptamine receptor 5A (Homo sapiens, UniProt P47898); experiment: Binding affinity to 5-HT5A (unknown origin) assessed as inhibition of ligand binding
5-hydroxytryptamine receptor 5A, sequence (P47898 whole entry): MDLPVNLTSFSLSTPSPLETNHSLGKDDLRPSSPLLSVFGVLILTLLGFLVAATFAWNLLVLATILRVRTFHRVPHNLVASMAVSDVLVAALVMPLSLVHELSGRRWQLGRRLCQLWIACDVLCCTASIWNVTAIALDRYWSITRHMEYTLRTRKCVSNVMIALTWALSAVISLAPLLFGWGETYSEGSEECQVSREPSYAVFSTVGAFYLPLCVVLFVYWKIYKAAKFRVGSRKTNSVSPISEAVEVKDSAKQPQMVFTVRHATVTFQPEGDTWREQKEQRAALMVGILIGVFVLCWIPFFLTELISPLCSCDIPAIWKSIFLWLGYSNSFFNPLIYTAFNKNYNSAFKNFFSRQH

Mus musculus [13] = experiment: Antipsychotic-like activity in C57/BL6 mouse assessed as reduction in horizontal activity at 3 to 10 mg/kg, ip measured after 30 mins; format: functional, organism-based; conditions: dose mg/kg 3-10, time 30.0 min
Procedure, shortened: (§3)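 Naïve male C57/BL6 mice (24–31 g, ~60 days), handled and habituated to activity monitors beforehand; n = 12/dose (11 at 1 mg/kg after outlier exclusion). Vehicle or 0.3, 1, 3, 10 mg/kg IP, then automated horizontal activity monitored 30 min; amphetamine 3 mg/kg IP followed, with monitoring for 90 min. One-way ANOVA with Dunnett's comparisons vs vehicle; mean ± SEM; blinded dosing.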

[14] = Volume of distribution at steady state in Sprague-Dawley rat at 10 mg/kg, iv mesured up to 24 hrs; format: ADME, organism-based; conditions: in vivo
Procedure, shortened: (§4)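 Male Sprague Dawley rats, 200–250 g, n = 3 per group, were dosed at 10 mg/kg IV or 20 mg/kg PO in 10% DMSO/90% HP-β-CD. Jugular plasma was sampled from 0.08 (IV) or 0.25 (PO) to 24 h. Non-compartmental analysis gave t1/2 = 0.693/λ, AUC by linear trapezoid extrapolated to infinity, Vss after IV, and absolute F. Mean ± SEM.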

[15] = Ratio of drug level in brain to plasma of Sprague-Dawley rat at 10 mg/kg, iv after 1 hr; format: ADME, organism-based; procedure, shortened: as §2
[16] = target: 5-hydroxytryptamine receptor 1A (Homo sapiens, UniProt P08908); experiment: Binding affinity to 5-HT1A (unknown origin) assessed as inhibition of ligand binding
[17] = target: Alpha-2A adrenergic receptor (Homo sapiens, UniProt P08913); experiment: Binding affinity to alpha2A receptor (unknown origin) assessed as inhibition of ligand binding
[18] = target: Muscarinic acetylcholine receptor M2 (Homo sapiens, UniProt P08172); experiment: Binding affinity to M2 receptor (unknown origin) assessed as inhibition of ligand binding
Muscarinic acetylcholine receptor M2, sequence (P08172 whole entry): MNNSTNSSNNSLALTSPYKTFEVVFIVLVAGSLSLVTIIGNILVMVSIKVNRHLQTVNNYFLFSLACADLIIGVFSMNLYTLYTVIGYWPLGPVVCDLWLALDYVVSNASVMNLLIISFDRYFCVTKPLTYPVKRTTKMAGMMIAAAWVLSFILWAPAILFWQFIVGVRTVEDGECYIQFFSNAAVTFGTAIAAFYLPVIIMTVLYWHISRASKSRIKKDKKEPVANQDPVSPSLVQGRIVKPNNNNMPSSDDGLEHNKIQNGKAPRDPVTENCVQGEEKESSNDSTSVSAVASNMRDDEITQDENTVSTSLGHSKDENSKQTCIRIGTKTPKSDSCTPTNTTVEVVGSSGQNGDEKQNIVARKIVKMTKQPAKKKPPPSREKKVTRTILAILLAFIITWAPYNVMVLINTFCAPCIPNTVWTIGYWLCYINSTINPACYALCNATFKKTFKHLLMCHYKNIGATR

[19] = target: 5-hydroxytryptamine receptor 2B (Homo sapiens, UniProt P41595); experiment: Binding affinity to 5-HT2B (unknown origin) assessed as inhibition of ligand binding
[20] = target: 5-hydroxytryptamine receptor 1D (Homo sapiens, UniProt P28221); experiment: Binding affinity to 5-HT1D (unknown origin) assessed as inhibition of ligand binding
[21] = Volume of distribution at steady state in Sprague-Dawley rat at 20 mg/kg, po mesured up to 24 hrs; format: ADME, organism-based; conditions: in vivo
[22] = Oral bioavailability in Sprague-Dawley rat at 20 mg/kg mesured up to 24 hrs; format: ADME, organism-based; conditions: in vivo; procedure, shortened: as §4
Mus musculus [23] = experiment: Antipsychotic-like activity in C57/BL6 mouse assessed as reduction in amphetamine-evoked hyperactivity by measuring horizontal activity at 0.3 to 10 mg/kg, ip dosed 30 mins before amphetamine challenge and measured for 90 mins; format: functional, organism-based; conditions: dose mg/kg 0.3-10, time […]; procedure, shortened: as §3
Homo sapiens = species: Homo sapiens; experiment: Binding affinity to GABAA receptor (unknown origin) assessed as inhibition of ligand binding at 10 uM relative to control
[24] = target: Muscarinic acetylcholine receptor M3 (Homo sapiens, UniProt P20309); experiment: Binding affinity to M3 receptor (unknown origin) assessed as inhibition of ligand binding
[25] = target: Beta-2 adrenergic receptor (Homo sapiens, UniProt P07550); experiment: Binding affinity to beta2 adrenergic receptor (unknown origin) assessed as inhibition of ligand binding
[26] = target: Muscarinic acetylcholine receptor M1 (Homo sapiens, UniProt P11229); experiment: Binding affinity to M1 receptor (unknown origin) assessed as inhibition of ligand binding
[27] = target: 5-hydroxytryptamine receptor 6 (Homo sapiens, UniProt P50406); experiment: Binding affinity to 5-HT6 (unknown origin) assessed as inhibition of ligand binding
[28] = AUC (0 to infinity) in Sprague-Dawley rat at 10 mg/kg, iv mesured up to 24 hrs; format: ADME, organism-based; parameters: route intravenous, dose 10 mg/kg, time <=24; conditions: in vivo; procedure, shortened: as §1
[29] = AUC (0 to infinity) in Sprague-Dawley rat at 20 mg/kg, po mesured up to 24 hrs; format: ADME, organism-based; parameters: route oral, dose 20 mg/kg, time <=24; conditions: in vivo; procedure, shortened: as §1
[30] = target: Muscarinic acetylcholine receptor M5 (Homo sapiens, UniProt P08912); experiment: Binding affinity to M5 receptor (unknown origin) assessed as inhibition of ligand binding
HEK293 = experiment: Effect on cAMP levels in HEK293 cells at 0.1 nM to 10000 nM incubated for 15 mins by Glosensor cAMP assay; format: functional, cell-based; conditions: Homo sapiens, dose nM 0.1-10000, time […]
Procedure, shortened: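 HEK293 cells were transiently co-transfected with human GPR52 and the 22F Glosensor cAMP reporter. After 18 h they were seeded on poly-L-lysine, then equilibrated 2 h at room temperature in the dark in 1% Glosensor reagent/HBSS/20 mM HEPES. Cells were treated 15 min with a twelve-point series, and luminescence was read.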

D(4) dopamine receptor = D(4) dopamine receptor (Homo sapiens, UniProt P21917); experiment: Binding affinity to DRD4 (unknown origin) assessed as inhibition of ligand binding
Mu-type opioid receptor = Mu-type opioid receptor (Homo sapiens, UniProt P35372); experiment: Binding affinity to MOR (unknown origin) assessed as inhibition of ligand binding
Mu-type opioid receptor, sequence (P35372 whole entry): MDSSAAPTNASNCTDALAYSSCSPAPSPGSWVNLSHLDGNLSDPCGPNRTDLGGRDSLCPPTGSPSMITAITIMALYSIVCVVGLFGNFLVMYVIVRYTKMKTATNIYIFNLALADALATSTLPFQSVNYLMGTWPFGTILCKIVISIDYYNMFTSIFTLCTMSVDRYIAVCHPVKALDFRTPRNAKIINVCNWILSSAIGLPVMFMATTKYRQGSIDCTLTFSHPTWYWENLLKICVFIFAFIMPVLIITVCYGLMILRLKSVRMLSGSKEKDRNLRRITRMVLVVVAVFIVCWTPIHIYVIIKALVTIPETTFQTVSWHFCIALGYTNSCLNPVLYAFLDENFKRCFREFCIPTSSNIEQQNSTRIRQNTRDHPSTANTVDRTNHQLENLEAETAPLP

hERG (KCNH2) = hERG (KCNH2) (Homo sapiens, UniProt Q12809); experiment: Binding affinity to human ERG assessed as inhibition of ligand binding at 10 uM relative to control
hERG (KCNH2), sequence (Q12809 whole entry): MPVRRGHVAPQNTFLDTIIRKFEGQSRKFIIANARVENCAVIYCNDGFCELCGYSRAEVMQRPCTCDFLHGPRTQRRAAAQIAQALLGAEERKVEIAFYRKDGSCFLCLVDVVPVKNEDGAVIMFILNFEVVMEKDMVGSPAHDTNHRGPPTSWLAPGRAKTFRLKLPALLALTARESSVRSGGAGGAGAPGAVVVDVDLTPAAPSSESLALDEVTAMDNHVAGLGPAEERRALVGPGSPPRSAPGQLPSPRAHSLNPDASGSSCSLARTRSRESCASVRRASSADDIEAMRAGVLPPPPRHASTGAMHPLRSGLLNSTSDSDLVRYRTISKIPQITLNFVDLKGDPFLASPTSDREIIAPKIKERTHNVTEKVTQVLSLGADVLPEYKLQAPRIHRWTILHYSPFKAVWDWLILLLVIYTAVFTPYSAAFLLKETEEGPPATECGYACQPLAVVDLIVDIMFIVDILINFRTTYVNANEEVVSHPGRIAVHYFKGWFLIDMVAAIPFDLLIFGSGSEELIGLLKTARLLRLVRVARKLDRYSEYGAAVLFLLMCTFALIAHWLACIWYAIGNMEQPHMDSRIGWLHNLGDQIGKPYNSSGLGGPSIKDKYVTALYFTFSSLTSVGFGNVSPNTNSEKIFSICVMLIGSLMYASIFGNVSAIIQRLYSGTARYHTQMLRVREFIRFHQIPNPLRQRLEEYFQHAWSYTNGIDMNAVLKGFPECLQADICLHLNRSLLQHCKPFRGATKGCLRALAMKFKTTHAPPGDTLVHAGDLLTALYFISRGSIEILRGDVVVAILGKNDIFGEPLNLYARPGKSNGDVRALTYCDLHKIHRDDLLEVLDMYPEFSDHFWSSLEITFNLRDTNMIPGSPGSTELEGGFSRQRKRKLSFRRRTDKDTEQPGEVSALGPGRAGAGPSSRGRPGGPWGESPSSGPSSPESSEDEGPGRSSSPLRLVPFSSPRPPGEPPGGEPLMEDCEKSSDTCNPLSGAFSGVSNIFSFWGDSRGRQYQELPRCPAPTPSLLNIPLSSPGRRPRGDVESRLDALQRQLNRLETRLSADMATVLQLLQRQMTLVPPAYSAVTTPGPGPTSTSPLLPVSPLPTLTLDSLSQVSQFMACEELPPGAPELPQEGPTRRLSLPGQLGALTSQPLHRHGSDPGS

[31] = Cmax in Sprague-Dawley rat at 20 mg/kg, po mesured up to 24 hrs; format: ADME, organism-based; parameters: route oral, dose 20 mg/kg, time <=24; conditions: in vivo; procedure, shortened: as §1
[32] = target: Sodium-dependent dopamine transporter (Homo sapiens, UniProt Q01959); experiment: Binding affinity to DAT (unknown origin) assessed as inhibition of ligand binding
[33] = target: Muscarinic acetylcholine receptor M4 (Homo sapiens, UniProt P08173); experiment: Binding affinity to M4 receptor (unknown origin) assessed as inhibition of ligand binding
[34] = target: Voltage-gated inwardly rectifying potassium channel KCNH2 (Homo sapiens, UniProt Q12809); experiment: Binding affinity to human ERG assessed as inhibition of ligand binding
Voltage-gated inwardly rectifying potassium channel KCNH2, sequence (Q12809 whole entry): as above

[35] = Drug level in Sprague-Dawley rat plasma at 10 mg/kg, iv after 1 hr; format: ADME, organism-based; procedure, shortened: as §2
[36] = Binding affinity to GABAA receptor (unknown origin) assessed as inhibition of ligand binding; parameters: species or system Homo sapiens
[37] = target: 5-hydroxytryptamine receptor 3A (Homo sapiens, UniProt P46098); experiment: Binding affinity to 5-HT3 (unknown origin) assessed as inhibition of ligand binding
5-hydroxytryptamine receptor 3A, sequence (P46098 whole entry): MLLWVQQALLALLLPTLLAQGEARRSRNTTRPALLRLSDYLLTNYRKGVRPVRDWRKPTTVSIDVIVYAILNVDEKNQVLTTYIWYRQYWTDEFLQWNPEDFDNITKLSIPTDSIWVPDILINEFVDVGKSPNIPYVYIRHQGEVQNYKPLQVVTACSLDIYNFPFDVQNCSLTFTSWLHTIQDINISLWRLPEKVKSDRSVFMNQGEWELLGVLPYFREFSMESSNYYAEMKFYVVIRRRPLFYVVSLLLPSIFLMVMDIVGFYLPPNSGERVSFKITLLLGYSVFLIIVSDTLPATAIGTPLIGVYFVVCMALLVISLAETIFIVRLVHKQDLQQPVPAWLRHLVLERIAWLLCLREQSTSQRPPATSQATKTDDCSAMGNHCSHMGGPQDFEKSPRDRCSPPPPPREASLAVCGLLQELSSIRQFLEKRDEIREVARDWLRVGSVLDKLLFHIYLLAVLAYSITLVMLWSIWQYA

[38] = target: 5-hydroxytryptamine receptor 2A (Homo sapiens, UniProt P28223); experiment: Binding affinity to 5-HT2A (unknown origin) assessed as inhibition of ligand binding
D(1A) dopamine receptor = D(1A) dopamine receptor (Homo sapiens, UniProt P21728); experiment: Binding affinity to DRD1 (unknown origin) assessed as inhibition of ligand binding

D(1B) dopamine receptor, sequence (P21918 whole entry): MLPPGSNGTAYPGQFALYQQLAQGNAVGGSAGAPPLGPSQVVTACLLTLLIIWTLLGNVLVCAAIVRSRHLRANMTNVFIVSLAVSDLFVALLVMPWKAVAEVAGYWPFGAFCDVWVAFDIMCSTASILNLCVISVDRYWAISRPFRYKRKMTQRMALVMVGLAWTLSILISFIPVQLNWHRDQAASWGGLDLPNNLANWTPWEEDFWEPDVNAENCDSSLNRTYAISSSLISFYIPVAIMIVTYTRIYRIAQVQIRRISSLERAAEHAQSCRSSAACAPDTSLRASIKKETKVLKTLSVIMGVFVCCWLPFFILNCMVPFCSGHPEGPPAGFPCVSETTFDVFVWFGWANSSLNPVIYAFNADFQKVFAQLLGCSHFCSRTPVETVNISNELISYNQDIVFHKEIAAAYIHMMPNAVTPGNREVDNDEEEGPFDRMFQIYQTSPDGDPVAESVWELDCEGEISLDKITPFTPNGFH

Q: Which results are given for `O=C(NCCO)c1cccc2c1CCN2c1cc(Cc2cc(F)cc(C(F)(F)F)c2)ncn1`?
A: Ki (D(1B) dopamine receptor): Not Active; Ki [1]: Not Active; CL [2]: 1.1 L/h/kg; Ki [3]: Not Active; concentration at 1 h [4]: 1010 ng/g; Ki (D(2) dopamine receptor): Not Active; Ki (Histamine H2 receptor): Not Active; Ki (Histamine H1 receptor): Not Active; inhibition [5]: 52.6%; Ki (D(3) dopamine receptor): Not Active; Cmax [6]: 6.726 µg/mL; Ki [7]: Not Active; Ki [8]: Not Active; Ki [9]: Not Active; Ki [10]: Not Active; Ki [11]: Not Active; Ki [12]: Not Active; Activity (Mus musculus [13]): Active; Vdss [14]: 1.5 L/kg; BPR [15]: 0.39; Ki [16]: Not Active; Ki [17]: Not Active; Ki [18]: Not Active; Ki [19]: Not Active; Ki [20]: Not Active; Vdss [21]: 5.5 L/kg; bioavailability [22]: 76%; Activity (Mus musculus [23]): Dose-dependent effect; inhibition (Homo sapiens): 5.98%; Ki [24]: Not Active; Ki [25]: Not Active; Ki [26]: Not Active; Ki [27]: Not Active; AUC [28]: 9.03 µg·h/mL; AUC [29]: 13.749 µg·h/mL; Ki [30]: Not Active; Activity (HEK293): inactive; Ki (D(4) dopamine receptor): Not Active; Ki (Mu-type opioid receptor): Not Active; inhibition at 10 µM (hERG (KCNH2)): 11%; Cmax [31]: 3.407 µg/mL; Ki [32]: Not Active; Ki [33]: Not Active; Ki [34]: Not Active; concentration at 1 h [35]: 2590 ng/g; Ki [36]: Not Active; Ki [37]: Not Active; Ki [38]: Not Active; Ki (D(1A) dopamine receptor): Not Active
